From ChEMBL document CHEMBL1649569, “oqxAB encoding a multidrug efflux pump in human clinical isolates of Enterobacteriaceae” (2009) come the findings set out here.

SMILES strings stand for the structures. In brackets after ≈: the same amount, converted by molar mass.

Experiment [1] concerns Klebsiella pneumoniae. The experiment in a line: Antibacterial activity against Klebsiella pneumoniae isolate 2-54 by Etest method.
For experiment [2], the system named is Klebsiella pneumoniae. The experiment in a line: Antibacterial activity against Klebsiella pneumoniae isolate 3-45 by Etest method.
Experiment [3] concerns Klebsiella pneumoniae. Kind of experiment: Antibacterial activity against Klebsiella pneumoniae isolate 5-22 by Etest method.
The test system of experiment [4] is Escherichia coli. Kind of experiment: Antibacterial activity against Escherichia coli isolate 1-12 by Etest method.
In experiment [5] the test system is Escherichia coli. Kind of experiment: Antibacterial activity against Escherichia coli isolate 4-69 by Etest method.
The subject of experiment [6] is Escherichia coli. The experiment in a line: Antibacterial activity against Escherichia coli isolate 4-78 by Etest method.
Experiment [7] deals with Escherichia coli. The experiment in a line: Antibacterial activity against Escherichia coli isolate 5-56 by Etest method.
The test system of experiment [8] is Escherichia coli. Kind of experiment: Antibacterial activity against Escherichia coli isolate 5-59 harboring qepA gene by Etest method.
Experiment [9] deals with Klebsiella pneumoniae. Kind of experiment: Antibacterial activity against Klebsiella pneumoniae isolate 4-39 by Etest method.
In experiment [10] the test system is Klebsiella pneumoniae. The experiment in a line: Antibacterial activity against Klebsiella pneumoniae isolate 5-80 by Etest method.
The subject of experiment [11] is Klebsiella pneumoniae. The experiment in a line: Antibacterial activity against Klebsiella pneumoniae isolate 6-49 by Etest method.
Experiment [12] relates to Klebsiella pneumoniae. Kind of experiment: Antibacterial activity against Klebsiella pneumoniae isolate 4-13 harboring aac(6')Ib-cr gene by Etest method.
In experiment [13] the test system is Klebsiella pneumoniae. The experiment in a line: Antibacterial activity against Klebsiella pneumoniae isolate 4-38 harboring aac(6')Ib-cr gene by Etest method.
Experiment [14] has as its system Klebsiella pneumoniae. Kind of experiment: Antibacterial activity against Klebsiella pneumoniae isolate 1-68 by broth dilution method. Type of experiment: functional. Put shortly:
(§1)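 Clinical isolates tested by broth dilution in LB broth, with the MIC read as the end-point.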
On the technique in general: In broth dilution the organism is exposed to a series of concentrations in liquid medium.

The subject of experiment [15] is Klebsiella pneumoniae. Kind of experiment: Antibacterial activity against Klebsiella pneumoniae isolate 2-54 by broth dilution method. Type of experiment: functional. The method, boiled down: as §1
The test system of experiment [16] is Klebsiella pneumoniae. Kind of experiment: Antibacterial activity against Klebsiella pneumoniae isolate 3-45 by broth dilution method. The class given is functional. The method, boiled down:
as §1

Experiment [17] relates to Klebsiella pneumoniae. Kind of experiment: Antibacterial activity against Klebsiella pneumoniae isolate 5-22 by broth dilution method. Type of experiment: functional. Put shortly:
as §1

The subject of experiment [18] is Escherichia coli. Kind of experiment: Antibacterial activity against Escherichia coli ATCC 25922 by broth dilution method. The class given is functional.
Experiment [19] has as its system Escherichia coli. Kind of experiment: Antibacterial activity against Escherichia coli isolate 1-12 by broth dilution method. Type of experiment: functional. Put shortly: as §1
Experiment [20] deals with Escherichia coli. Kind of experiment: Antibacterial activity against Escherichia coli isolate 4-67 by broth dilution method. Type of experiment: functional. The method, boiled down:
(§2)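 MIC by broth dilution in LB broth against human clinical Enterobacteriaceae isolates, with strains characterised by PCR for oqxA/oqxB and other plasmid-mediated quinolone resistance genes.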

The test system of experiment [21] is Escherichia coli. The experiment in a line: Antibacterial activity against Escherichia coli isolate 4-69 by broth dilution method. The class given is functional. The method, boiled down:
as §2

Experiment [22] relates to Escherichia coli. The experiment in a line: Antibacterial activity against Escherichia coli isolate 4-78 by broth dilution method. The class given is functional. Put shortly: as §2
The test system of experiment [23] is Escherichia coli. The experiment in a line: Antibacterial activity against Escherichia coli isolate 5-56 by broth dilution method. Type of experiment: functional. Put shortly:
as §2

Experiment [24] deals with Escherichia coli. The experiment in a line: Antibacterial activity against Escherichia coli isolate 5-65 by broth dilution method. Type of experiment: functional. The method, boiled down:
as §2

The test system of experiment [25] is Escherichia coli. The experiment in a line: Antibacterial activity against Escherichia coli isolate 5-59 harboring qepA gene by broth dilution method. Type of experiment: functional. The method, boiled down:
as §2

For experiment [26], the system named is Enterobacter cloacae. Kind of experiment: Antibacterial activity against Enterobacter cloacae isolate 1-26 by broth dilution method. The class given is functional. Put shortly:
as §1

The subject of experiment [27] is Enterobacter cloacae. The experiment in a line: Antibacterial activity against Enterobacter cloacae isolate 1-39 by broth dilution method. Type of experiment: functional. The method, boiled down:
as §1

Experiment [28] concerns Enterobacter cloacae. Kind of experiment: Antibacterial activity against Enterobacter cloacae isolate 1-40 by broth dilution method. The class given is functional. Put shortly: as §1
In experiment [29] the test system is Enterobacter cloacae. The experiment in a line: Antibacterial activity against Enterobacter cloacae isolate 1-3 by broth dilution method. The class given is functional. The method, boiled down:
as §1

Experiment [30] has as its system Enterobacter cloacae. The experiment in a line: Antibacterial activity against Enterobacter cloacae isolate 4-11 by broth dilution method. Type of experiment: functional. Put shortly:
as §1

In experiment [31] the test system is Enterobacter cloacae. The experiment in a line: Antibacterial activity against Enterobacter cloacae isolate 6-4 by broth dilution method. Type of experiment: functional. The method, boiled down:
as §1

Experiment [32] concerns Klebsiella pneumoniae. The experiment in a line: Antibacterial activity against Klebsiella pneumoniae isolate 3-51 by broth dilution method. The class given is functional. Put shortly:
as §1

Experiment [33] concerns Klebsiella pneumoniae. The experiment in a line: Antibacterial activity against Klebsiella pneumoniae isolate 4-39 by broth dilution method. The class given is functional. Put shortly:
as §1

For experiment [34], the system named is Klebsiella pneumoniae. Kind of experiment: Antibacterial activity against Klebsiella pneumoniae isolate 5-80 by broth dilution method. Type of experiment: functional. The method, boiled down: as §1
Experiment [35] concerns Klebsiella pneumoniae. Kind of experiment: Antibacterial activity against Klebsiella pneumoniae isolate 6-49 by broth dilution method. The class given is functional. Put shortly: as §1
Experiment [36] has as its system Klebsiella pneumoniae. Kind of experiment: Antibacterial activity against Klebsiella pneumoniae isolate 4-13 harboring aac(6')Ib-cr gene by broth dilution method. Type of experiment: functional. The method, boiled down:
as §2

Experiment [37] deals with Klebsiella pneumoniae. The experiment in a line: Antibacterial activity against Klebsiella pneumoniae isolate 4-38 harboring aac(6')Ib-cr gene by broth dilution method. Type of experiment: functional. Put shortly: as §2
Experiment [38] deals with Escherichia coli. Kind of experiment: Antibacterial activity against azide-resistant Escherichia coli J53 by broth dilution method.

One may read the MIC as the lowest concentration found to suppress growth. With `O=C(O)c1cn(C2CC2)c2cc(N3CCNCC3)c(F)cc2c1=O` [CIPROFLOXACIN], the minimum inhibitory concentration (MIC) in the experiment on Klebsiella pneumoniae [1] was 0.023 µg/mL (≈ 0.0694 µM); against Klebsiella pneumoniae [2], 0.023 µg/mL (≈ 0.0694 µM); with Klebsiella pneumoniae [3] it was 0.064 µg/mL (≈ 0.193 µM); with Escherichia coli [4], greater than 32 µg/mL; against Escherichia coli [5], greater than 32 µg/mL; in the experiment on Escherichia coli [6], greater than 32 µg/mL. Besides, the minimum inhibitory concentration (MIC) against Escherichia coli [7] was greater than 32 µg/mL; in the experiment with Escherichia coli [8], greater than 32 µg/mL; against Klebsiella pneumoniae [9], 0.064 µg/mL (≈ 0.193 µM); against Klebsiella pneumoniae [10] it was 3 µg/mL (≈ 9.05 µM); against Klebsiella pneumoniae [11], greater than 32 µg/mL; against Klebsiella pneumoniae [12], greater than 32 µg/mL. The same compound came in with an MIC in the experiment on Klebsiella pneumoniae [13] greater than 32 µg/mL.
For the compound `Cc1c(C(=O)NCCO)[n+]([O-])c2ccccc2[n+]1[O-]` [OLAQUINDOX], the MIC turned out to be 8 µg/mL (≈ 30.4 µM) in the experiment with Klebsiella pneumoniae [14]; 8 µg/mL (≈ 30.4 µM) against Klebsiella pneumoniae [15]; 16 µg/mL (≈ 60.8 µM) in the experiment with Klebsiella pneumoniae [16]; 8 µg/mL (≈ 30.4 µM) against Klebsiella pneumoniae [17]; 8 µg/mL (≈ 30.4 µM) in the experiment on Escherichia coli [18]; 256 µg/mL (≈ 972 µM) in the experiment with Escherichia coli [19]. Moreover, the MIC in the experiment with Escherichia coli [20], against Escherichia coli [21], against Escherichia coli [22], against Escherichia coli [23], against Escherichia coli [24] and against Escherichia coli [25] was 16 µg/mL (≈ 60.8 µM) each time. Besides, the minimum inhibitory concentration (MIC) was 128 µg/mL (≈ 486 µM) against Enterobacter cloacae [26]; 128 µg/mL (≈ 486 µM) with Enterobacter cloacae [27]; 128 µg/mL (≈ 486 µM) against Enterobacter cloacae [28]; 64 µg/mL (≈ 243 µM) against Enterobacter cloacae [29]; 32 µg/mL (≈ 122 µM) in the experiment with Enterobacter cloacae [30]; 16 µg/mL (≈ 60.8 µM) in the experiment with Enterobacter cloacae [31]. The minimum inhibitory concentration (MIC) against Klebsiella pneumoniae [32] is 16 µg/mL (≈ 60.8 µM); in the experiment with Klebsiella pneumoniae [33], 16 µg/mL (≈ 60.8 µM); against Klebsiella pneumoniae [34], greater than 256 µg/mL; against Klebsiella pneumoniae [35], greater than 256 µg/mL; against Klebsiella pneumoniae [36] it was greater than 256 µg/mL; with Klebsiella pneumoniae [37] it was greater than 256 µg/mL. The same compound gave an MIC with Escherichia coli [38] of 8 µg/mL (≈ 30.4 µM).
